In ChEMBL document CHEMBL2406978, “A novel one-pot synthesis and preliminary biological activity evaluation of cis-restricted polyhydroxy stilbenes incorporating protocatechuic acid and cinnamic acid fragments” (2013):
Activity calls are given as the source filed them. The rule behind the calls is not given here.

Key:
[1] = target: T1, Tyrosinase (Agaricus bisporus) (UniProt O42713); assay: Inhibition of mushroom tyrosinase using L-tyrosine as substrate at 23 uM after 30 mins by spectrophotometric analysis
T1 sequence (whole entry): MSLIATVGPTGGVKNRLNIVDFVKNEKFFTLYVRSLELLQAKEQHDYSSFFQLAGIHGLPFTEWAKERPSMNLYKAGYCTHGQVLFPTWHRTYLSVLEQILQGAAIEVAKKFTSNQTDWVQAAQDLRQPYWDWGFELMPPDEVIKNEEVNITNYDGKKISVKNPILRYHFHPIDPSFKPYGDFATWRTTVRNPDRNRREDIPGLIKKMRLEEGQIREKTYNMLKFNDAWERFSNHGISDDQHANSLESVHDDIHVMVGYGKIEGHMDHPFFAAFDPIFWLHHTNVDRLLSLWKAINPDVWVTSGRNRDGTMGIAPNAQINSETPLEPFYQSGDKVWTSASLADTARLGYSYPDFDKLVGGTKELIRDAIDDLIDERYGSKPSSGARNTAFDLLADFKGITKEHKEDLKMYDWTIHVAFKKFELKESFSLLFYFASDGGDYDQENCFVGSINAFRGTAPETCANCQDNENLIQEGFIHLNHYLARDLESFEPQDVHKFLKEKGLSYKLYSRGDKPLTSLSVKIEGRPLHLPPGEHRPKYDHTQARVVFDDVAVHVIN
How it was run: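 Modified dopachrome method with L-tyrosine substrate, in 3 mL total: 1.0 mL 0.1 M phosphate buffer pH 6.8, 1.0 mL 1.5 mM tyrosine, 0.35 mL 0.2 mM inhibitor stock in DMSO, 0.35 mL water, and 0.30 mL mushroom tyrosinase at 192 U/mL. Reference used DMSO in place of inhibitor. Incubated 37 °C for 30 min, read at 475 nm; activity % = B/A × 100 (sample/reference absorbance).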

Aspergillus flavus = assay: […] activity against Aspergillus flavus IMI 052104 at 50 ug/ml after 24 hrs by agar well diffusion method relative to control; type: functional; settings: IMI 052104, 24 h
[2] = test system: Radical scavenging activity; assay: Antioxidant activity assessed as DPPH free radical scavenging activity at 3.3 uM measured every 10 mins; type: functional
How it was run: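 Compound in methanol (0.5 mL) was added to 0.5 mL of 100 µM DPPH• stock solution, with a final compound level of 3.3 µM and DPPH•/substrate molar ratio 15 (radical in excess). Absorbance at 518 nm was read every 10 min until equilibrium. Methanol served as blank and caffeic acid as reference.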

Aspergillus niger = assay: […] activity against Aspergillus niger A3 at 50 ug/ml after 24 hrs by agar well diffusion method relative to control; type: functional; settings: A3, 24 h
Fusarium graminearum [3] = assay: […] activity against Fusarium graminearum ATCC 24373 at 50 ug/ml after 24 hrs by agar well diffusion method relative to control; type: functional; settings: ATCC 24373, 24 h
Bacillus spizizenii [4] = assay: Antibacterial activity against Bacillus subtilis ATCC 6633 at 50 ug/ml after 24 hrs by agar well diffusion method; type: functional
Pseudomonas aeruginosa = assay: Antibacterial activity against Pseudomonas aeruginosa ATCC 10145 at 50 ug/ml after 24 hrs by agar well diffusion method; type: functional, organism-based
Staphylococcus aureus = assay: Antibacterial activity against Staphylococcus aureus ATCC 25923 at 50 ug/ml after 24 hrs by agar well diffusion method; type: functional, organism-based
Fusarium graminearum [5] = assay: […] activity against Fusarium graminearum ATCC 24373 at 0.17 umol/ml after 24 hrs by agar well diffusion method relative to control; type: functional, organism-based
Candida albicans = assay: […] activity against Candida albicans ATCC 10231 at 50 ug/ml after 24 hrs by agar well diffusion method relative to nystatine; type: functional; settings: ATCC 10231, 24 h
Escherichia coli = assay: Antibacterial activity against Escherichia coli ATCC 25922 at 50 ug/ml after 24 hrs by agar well diffusion method; type: functional, organism-based
Bacillus spizizenii [6] = assay: Antibacterial activity against Bacillus subtilis ATCC 6633 at 50 ug/ml after 24 hrs by agar well diffusion method relative to amikacin; type: functional; settings: ATCC 6633, 24 h
How it was run: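 Agar well diffusion on dried overlays of each test strain. Wells of 7 mm received 100 µL of sample at 0.5 mg/mL in DMSO, with DMSO wells as negative control. Positive controls were an amikacin 30 µg disc for bacteria and 100 µL nystatin 10000 IU/mL for C. albicans. Plates were held 60 min at 4 °C for diffusion, then incubated 24 h at 30 or 37 °C. Inhibition zones were measured in mm, in triplicate, and growth inhibition was expressed relative to the positive control.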

In the case of `Oc1ccc(O)cc1`, the inhibition [1] is reported as “Active”.
For `O=C(O)/C=C/c1ccc(O)c(O)c1` [CAFFEIC ACID], the inhibition at 50 µg/mL (Aspergillus flavus) was 16%, the Activity [2] was “Active” and the inhibition at 50 µg/mL (Aspergillus niger) was 35%. The inhibition [1] was “Active” and the inhibition at 50 µg/mL (Fusarium graminearum [3]) was 63%.
For `O=C(O)/C(=C/c1ccccc1)c1cc(O)c(O)cc1C(=O)O`, the inhibition at 50 µg/mL (Aspergillus flavus) was 43%, the inhibition (Bacillus spizizenii [4]) was “inactive” and the inhibition (Pseudomonas aeruginosa) was “inactive”. The Activity [2] was “Active”, the inhibition at 50 µg/mL (Aspergillus niger) was 34% and the inhibition [1] was “Active”. The inhibition (Staphylococcus aureus) was “inactive”, the inhibition (Fusarium graminearum [5]) was “Active” and the inhibition at 50 µg/mL (Candida albicans) was 40%. The inhibition (Escherichia coli) was “inactive” and the inhibition at 50 µg/mL (Fusarium graminearum [3]) was 89%.
In the case of `CC(C)(C)c1cc(/C=C(/C(=O)O)c2cc(O)c(O)cc2C(=O)O)cc(C(C)(C)C)c1O`, the inhibition at 50 µg/mL (Aspergillus flavus) is reported as 52%, the inhibition (Bacillus spizizenii [4]) is reported as “inactive” and the inhibition (Pseudomonas aeruginosa) is reported as “inactive”. For the same molecule, the Activity [2] was “Active”, the inhibition at 50 µg/mL (Aspergillus niger) was 44% and the inhibition [1] was “Active”. The inhibition (Staphylococcus aureus) was “inactive”, the inhibition at 50 µg/mL (Candida albicans) was 40% and the inhibition (Escherichia coli) was “inactive”. For the same molecule, the inhibition at 50 µg/mL (Fusarium graminearum [3]) was 76%.
Work on `COc1cc(C(=O)O)c(/C(=C\c2cc(C(C)(C)C)c(O)c(C(C)(C)C)c2)C(=O)O)cc1OC` yielded an inhibition at 50 µg/mL (Bacillus spizizenii [6]) of 44%, an inhibition at 50 µg/mL (Aspergillus flavus) of 48% and an Activity [2] of 18%. For the same molecule, the inhibition at 50 µg/mL (Aspergillus niger) was 44%, the inhibition [1] was “Active” and the inhibition at 50 µg/mL (Candida albicans) was 48%. The inhibition at 50 µg/mL (Fusarium graminearum [3]) was 70%.
For `O=C(O)/C(=C/c1ccc(O)cc1)c1cc(O)c(O)cc1C(=O)O`, the inhibition at 50 µg/mL (Aspergillus flavus) was 42%, the inhibition (Bacillus spizizenii [4]) was “inactive” and the inhibition (Pseudomonas aeruginosa) was “inactive”. For the same molecule, the Activity [2] was “Active”, the inhibition at 50 µg/mL (Aspergillus niger) was 38% and the inhibition [1] was “Active”. For the same molecule, the inhibition (Staphylococcus aureus) was “inactive”, the inhibition at 50 µg/mL (Candida albicans) was 34% and the inhibition (Escherichia coli) was “inactive”. For the same molecule, the inhibition at 50 µg/mL (Fusarium graminearum [3]) was 72%.
`O=C(O)/C(=C/c1cc(O)c(O)c(O)c1)c1cc(O)c(O)cc1C(=O)O` was tested, and the inhibition at 50 µg/mL (Aspergillus flavus) was 42%, the inhibition (Bacillus spizizenii [4]) was “inactive” and the inhibition (Pseudomonas aeruginosa) was “inactive”. For the same molecule, the Activity [2] was “Active”, the inhibition at 50 µg/mL (Aspergillus niger) was 37% and the inhibition [1] was “Active”. The inhibition (Staphylococcus aureus) was “inactive”, the inhibition at 50 µg/mL (Candida albicans) was 40% and the inhibition (Escherichia coli) was “inactive”. For the same molecule, the inhibition at 50 µg/mL (Fusarium graminearum [3]) was 71%.
With `O=C(O)/C(=C/c1ccc(O)c(O)c1)c1cc(O)c(O)cc1C(=O)O` the inhibition at 50 µg/mL (Aspergillus flavus) was 42%, the inhibition (Bacillus spizizenii [4]) was “inactive” and the inhibition (Pseudomonas aeruginosa) was “inactive”. The Activity [2] was “Active”, the inhibition at 50 µg/mL (Aspergillus niger) was 37% and the inhibition [1] was “Active”. For the same molecule, the inhibition (Staphylococcus aureus) was “inactive”, the inhibition at 50 µg/mL (Candida albicans) was 45% and the inhibition (Escherichia coli) was “inactive”. It also gave an inhibition at 50 µg/mL (Fusarium graminearum [3]) of 72%.
In the case of `O=C(O)c1ccc(O)c(O)c1` [PROTOCATECHUIC ACID], the inhibition at 50 µg/mL (Aspergillus flavus) is reported as 9%, the Activity [2] is reported as “Active” and the inhibition at 50 µg/mL (Aspergillus niger) is reported as 40%. For the same molecule, the inhibition [1] was “Active” and the inhibition at 50 µg/mL (Fusarium graminearum [3]) was 76%.
